Bioassay records: PubChem BioAssay, The Scripps Research Institute Molecular Screening Center
SIAE inh: human SIAE inhibition, primary screen | actives 0.69% (n = 370,000) | Q9HAT2 | SIAE FP-Rh probe binding, fluorescence polarization | AID 1053197 | inhibition, % at 9.66 µM;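 active = inhibition above a cutoff: mean of compounds within the control limits plus 3 SD of those, cut at about 17% in these data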;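 also: 0% = plate median of compound wells and 100% = probe without SIAE protein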
Target sequence (Q9HAT2 whole entry, looked up): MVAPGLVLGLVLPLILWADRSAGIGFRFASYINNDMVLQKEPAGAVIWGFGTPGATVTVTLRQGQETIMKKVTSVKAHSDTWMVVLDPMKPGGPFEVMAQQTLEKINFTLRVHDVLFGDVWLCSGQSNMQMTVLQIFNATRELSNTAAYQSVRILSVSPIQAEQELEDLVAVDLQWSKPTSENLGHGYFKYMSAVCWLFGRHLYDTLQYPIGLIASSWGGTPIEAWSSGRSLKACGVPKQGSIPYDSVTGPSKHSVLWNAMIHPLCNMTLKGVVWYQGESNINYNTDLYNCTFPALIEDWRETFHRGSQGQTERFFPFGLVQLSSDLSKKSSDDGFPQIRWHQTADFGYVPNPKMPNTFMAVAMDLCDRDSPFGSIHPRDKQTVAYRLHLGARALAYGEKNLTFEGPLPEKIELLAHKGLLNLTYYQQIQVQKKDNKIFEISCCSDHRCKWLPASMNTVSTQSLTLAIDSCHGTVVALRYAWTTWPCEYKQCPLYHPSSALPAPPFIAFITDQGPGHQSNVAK
HTRA1 inh: blocks human HTRA1 serine peptidase | Q92743 | recombinant HTRA1, FP-rhodamine activity-based probe, fluorescence polarization | inhibition, % at 5.96 µM | actives 0.5% (n = 340,000) | AID 504803; in the data active = inhibition above about 36%;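 also: 0% = enzyme with DMSO and 100% = wells lacking enzyme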
DDE Tn6 FP inh: disrupts Tn6 cyclic peptide binding to fibrin D-Dimer-E complex; inhibition, % at 8.3 µM; actives 0.21% (n = 370,000); Fibrin DD(E) TRITC-Tn6 fluorescence polarization displacement; P02675;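 active = inhibition above a per-campaign cutoff: mean of compounds within control limits plus 3 SD, cut at about 15% in these data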;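 also: 0% = median of all compound wells on the plate and 100% = blocking peptide control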
TCR-CD3 inh: human TCR-CD3 binding inhibition; inhibition, % at 9.4 µM; AID 651800; actives 0.37% (n = 360,000); TAMRA-labeled TCR probe fluorescence, biochemical; in the data active = inhibition above about 19%;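 also: recombinant mutant TCR 2C K166C tagged with TAMRA read by polarization; 0% = receptor in buffer alone and 100% = receptor with positive control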
DDE Tn7 FP inh: DD(E)-Tn7 binding inhibition, primary FP screen; FP displacement of FITC-Tn7 peptide from fibrin DD(E); 0% = median of compound wells per plate; inhibition, % at 8.3 µM; actives 0.13% (n = 370,000);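 active = inhibition above the mean of compounds falling within the control limits plus 3 SD of them, cut at about 14% in these data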;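 also: 0% = plate median of compound wells and 100% = 10 µM Aha-Tn7 peptide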
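Assay system: Fibrin-DD(E) protein isolated from polymerized human fibrin clots; read-out basis: percent inhibition; medium: Tris/NaCl/CaCl2 buffer, pH 7.8; signal: FP measurement; incubation: 10 min plus 3 h, room temperature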
ABHD4 inh: ABHD4 (mouse) inhibition, primary FP screen; Q8VD66; purified mABHD4, FP-Rh probe fluorescence polarization; inhibition, % at 8.92 µM; actives 0.54% (n = 370,000);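 active = inhibition exceeding the mean over every tested compound plus 3 SD, cut at about 30% in these data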;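 also: 0% = plate median of compound wells and 100% = S159A mutant with DMSO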
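Assay system: mABHD4 protein; medium: HEPES pH 7.0, NaCl, Pluronic buffer; dosing: 8.92 µM, single dose; schedule: 45 min + 60 min at 25 °C; signal: FP readout, ex 525 nm / em 598 nm; read-out: normalized percent inhibition of probe labeling; repeats: single replicate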
Tn6 DDE ctr: counter-screen for inhibitors of Tn6 peptide binding to fibrin DD(E); TRITC-Tn6 fluorescence polarization displacement; 0% = median of compound wells, not DMSO; inhibition, % at 8.3 µM; actives 2% (n = 680); shares compounds with DDE Tn6 FP inh;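 active = inhibition above the mean of test compounds lying between the control limits plus 3 SD of those, cut at about 14% in these data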;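 also: 0% = median of compound wells and 100% = wells with Aha-Tn7 blocking peptide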
Tn6 DDE conf: DD(E)-Tn6 binding inhibition, FP confirmation; AID 720631; actives 10% (n = 680); inhibition, % at 8.3 µM; FP displacement of TRITC-Tn6 peptide from DD(E); 0% = per-plate median of test wells; shares compounds with DDE Tn6 FP inh;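 active = inhibition above the mean of compounds lying within the control limits plus 3 SD, cut at about 16% in these data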;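 also: 100% = high control wells holding a competing inhibitor peptide at 10 µM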
mABHD4 conf: ABHD4 (mouse) inhibition, FP confirmation; AID 720658; shares compounds with ABHD4 inh; inhibition, % at 8.92 µM; purified mABHD4, FP-Rh probe fluorescence polarization; actives 55% (n = 1,800);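 active = mean inhibition across replicates above the hit cutoff set in the primary screen, cut at about 30% in these data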;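 also: 0% = wild-type ABHD4 with DMSO and 100% = catalytically dead S159A mutant with DMSO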
SIAE inh conf: confirmation of human SIAE inhibitors | shares compounds with SIAE inh | AID 1117263 | inhibition, % at 9.66 µM | actives 13% (n = 2,300) | SIAE FP-Rh activity-based probe, fluorescence polarization;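 active = mean inhibition of the replicates above the hit cutoff set in the primary screen, cut at about 17% in these data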;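 also: 0% = SIAE with DMSO and probe and 100% = probe without SIAE; inhibitors lower polarization as more probe stays unbound to SIAE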
* marks the source's active call; other numbers are inactive results; . = not tested or not shown. Hits are enriched below; roughly 1.8% of the tested compounds scored in any of these assays.

SMILES	SIAE inh	HTRA1 inh	DDE Tn6 FP inh	TCR-CD3 inh	DDE Tn7 FP inh	ABHD4 inh	Tn6 DDE ctr	Tn6 DDE conf	others
C=CCN1[C@H](CC(C)C)COc2cccc(N3CCSCC3)c2S1(=O)=O	4.3	.	-1.8	.	1.3	-10.5	.	.
CCOC(=O)[C@@]12CN(C(=O)OC(C)(C)C)CC=C1N(Cc1ccc(OC)cc1)C(=O)[C@H]2CC(=O)NCC12CC3CC(CC(C3)C1)C2	3.7	.	-3.6	.	-2.8	8.8	.	.
O=C(CCc1ccccc1-c1ccccc1CCNC(=O)COCc1ccccc1)NCc1ccccc1	-0.9	.	6.0	.	0.5	-9.0	.	.
O=C(NCc1ccc(Cl)cc1)C1CCC(CNc2c(N3CCCCC3)c(=O)c2=O)CC1 (configuration not stated)	7.6	3.3	16.3*	1.4	-8.2	6.9	8.4	3.9
O=C(Nc1nc2c(Br)cccc2s1)c1ccc2c(c1)OCCO2	22.4*	.	38.1*	.	-3.2	-29.5	2.6	-9.0	SIAE inh conf=-60.4
CC(COc1ccc(OC(F)(F)F)cc1)CN1CCC(C(O)(c2ccccc2)c2ccccc2)CC1 (configuration not stated)	-2.1	.	21.8*	.	1.9	7.7	7.8	8.4
Cn1c(=O)n(C)c2cc(N3CCCC3)c(NC(=O)c3cccc(F)c3)cc21	16.4	4.2	15.4*	-1.9	6.0	6.4	5.5	1.3
O=C(O)c1cc(N/N=C/c2ccc(-c3ccccc3)cc2)ccc1Cl	-1.9	10.9	1.1	5.0	12.6	11.1	.	.
CCN1CC2=C(OC(N)=C(C#N)C2c2ccccc2)/C(=C\c2ccccc2)C1 (configuration not stated)	3.3	-8.3	25.0*	2.5	-1.2	-3.2	12.4	7.4
COc1ccc(OCC(=O)Nc2cc3c(cc2C(=O)O)OCCCO3)cc1	-2.4	-0.6	16.6*	9.9	7.4	-7.2	5.1	0.5
COc1cc(CCCN2CCNC[C@@H]2c2ccccc2)cc(OC)c1OC	16.3	-4.2	2.6	-0.3	2.9	-7.7	.	.
COc1ccc(CNc2ncnc3cc(Cl)ccc23)cc1OC	-3.1	-4.7	15.8*	5.2	2.8	2.3	-9.3	-5.9
N#C/C(=C\c1cccnc1)C(=O)Nc1ccc(O)cc1F	10.7	22.6	49.4*	-18.8	0.3	67.3*	-1.8	-1.1	mABHD4 conf=10.8
CN(C(=O)C12CC3CC(CC(C3)C1)C2)C1(C)CCS(=O)(=O)C1 (configuration not stated)	3.2	-1.4	15.4*	-1.4	-3.3	4.3	3.2	-0.1
COc1ccc2ccccc2c1C=NNC(=O)c1cc(-c2ccc(C)c(C)c2)n[nH]1	-31.2	.	25.5*	.	-0.6	-70.8	12.3	16.0*
Cc1cccc(C(=O)N[C@H]2CC[C@@]34CCCN3C(=O)CCC[C@H]4[C@H]2C)c1	2.2	.	3.2	.	-3.5	4.4	.	.
C[C@H](CCC(=O)N(c1ccccc1)c1ccccc1)CC1CCCCC1	0.9	.	-2.8	.	-6.3	-0.9	.	.
CC(=O)C1=C(C)Nc2ncnn2C1c1ccccc1OCc1ccccc1 (configuration not stated)	-1.2	0.9	18.4*	0.6	6.0	-5.4	2.8	2.2
C=CCN1C(=O)/C(=C2/Sc3ccccc3N2CC)SC1=S	-2.3	-6.1	6.4	0.7	3.5	1.7	.	.
CC1(C)Oc2ccc(C(=O)N3CCCC3)cc2NC1=O	-0.1	.	0.9	.	-0.3	1.5	.	.
O=C(COc1ccccc1Cl)NC(=S)Nc1ccccc1N1CCCC1	3.5	-6.9	15.7*	12.9	7.6	41.3*	10.8	4.8	mABHD4 conf=-8.2
CN(Cc1ccccc1)S(=O)(=O)c1cccc(C(=O)OCC2CCCCC2)c1	3.6	.	4.3	.	-2.5	-5.7	.	.
COC(=O)C1=C(N)Oc2cc(N(C)C)ccc2C1c1ccccc1OC (configuration not stated)	4.8	4.3	36.2*	-8.9	6.8	47.4*	7.3	-8.6	mABHD4 conf=-20.4
COc1ccc(NC(=O)C(c2cc3c(cc2[N+](=O)[O-])OCO3)N(C)Cc2ccccc2)cc1 (configuration not stated)	14.6	-23.2	31.0*	16.2	0.6	67.4*	2.2	1.2	mABHD4 conf=-26.7
CN(C(=O)c1ccc(S(=O)(=O)N2CCCC2)cc1)C1CCCCC1	-4.1	3.2	-0.2	-2.0	2.5	3.2	.	.
SMILES	SIAE inh	HTRA1 inh	DDE Tn6 FP inh	TCR-CD3 inh	DDE Tn7 FP inh	ABHD4 inh	Tn6 DDE ctr	Tn6 DDE conf	others
CN1CC=C2C(C#N)=C(N)C(C#N)(C#N)[C@H](c3cccc(Cl)c3)C2C1 (some centres not stated)	7.8	22.2	17.8*	4.5	-1.9	31.1*	4.0	-3.6	mABHD4 conf=-2.4
C=CCOC(=O)N[C@H](c1ccc2ccccc2c1)[C@H](C)/C=C/CC(=O)OC	-3.8	.	0.6	.	3.4	-4.3	.	.
C[C@@H]1CN([C@@H](C)CN(C)C)C(=O)c2cc(NC(=O)Nc3ccccc3)ccc2O[C@@H](C)CCCCO[C@H]1CN(C)S(=O)(=O)c1ccc(F)cc1	8.1	.	-4.3	.	-2.9	3.6	.	.
O=C1/C(=C/c2ccc(Cl)cc2)SC(=S)N1CCC(=O)N1CCCCC1CCO (configuration not stated)	0.4	-29.1	-5.1	9.1	6.5	-5.2	.	.
C#CCNC(=O)C[C@H]1C(=O)N(CCc2ccc(Cl)cc2)C2=CCCC[C@@]21C(=O)OCC	-1.9	.	8.0	.	7.0	3.0	.	.
CCC(=O)NC(/C=C/c1ccccc1)c1cc([N+](=O)[O-])c2cccnc2c1O (configuration not stated)	5.2	.	8.2	3.3	4.7	4.7	.	.
COc1cc(N)c2ncccc2c1Br	7.3	24.3	19.3*	13.3	6.2	62.0*	0.5	-1.3	mABHD4 conf=28.2
O=C(Cn1[nH]c(=O)c2ccccc2c1=O)OCC(=O)c1ccccc1Cl	13.8	0.3	15.5*	1.1	6.0	1.9	0.4	-0.5
CCN1CCN(c2ccc(S(=O)(=O)N3CCCCC3)cc2NC(=O)c2ccc(OC(F)F)cc2)CC1	-2.0	-10.8	-3.6	6.8	-7.4	0.5	.	.
